Published values of several laboratories.
Lines come from different studies, so protocols differ.
Cell line: MCF-10A
Read-out: cell growth or viability

Structure (SMILES) | assay | conditions | IC50 [µM]
Cc1cc2ncc(-c3ccccc3)nc2cc1C | – | 48 h | > 50
C[C@H]1O[C@@H](n2cc(F)c(=O)[nH]c2=O)[C@H](O)[C@@H]1O | CCK-8 | 48 h | 8.51
CCCOc1cccc(-c2cnc3c(n2)CCCC3)c1 | – | 48 h | > 50
CC(C)C(=O)Nc1ccc([N+](=O)[O-])c(C(F)(F)F)c1 | CCK-8 | 48 h | 21.4
CC(C)[C@H](NC(=O)c1cc(Cl)ccc1OCCNC(=O)OC(C)(C)C)C(=O)Nc1ccc([N+](=O)[O-])cc1Cl | MTT | 72 h | > 60
C[C@](C#N)(COc1cc(C#N)ccc1C(F)(F)F)NC(=O)c1ccc(SC(F)(F)F)cc1 | – | 48 h | ~32.8
COc1cccc2c1C(=O)c1c(O)c3c(c(O)c1C2=O)C[C@@](O)(C(=O)CO)C[C@@H]3O[C@H]1C[C@H](N)[C@H](O)[C@H](C)O1 | resazurin | 72 h | 0.037
COc1cccc2c1C(=O)c1c(O)c3c(c(O)c1C2=O)C[C@@](O)(C(=O)CO)C[C@@H]3O[C@H]1C[C@H](N)[C@H](O)[C@H](C)O1 | – | 48 h | 2.17
CCN(CC)CCNC(=O)c1c(C)[nH]c(/C=C2\C(=O)Nc3ccc(F)cc32)c1C | – | 72 h | 4.07
O=C(NC(=S)NCCNC(=S)NC(=O)c1ccc2ccccc2c1)c1ccc2ccccc2c1 | – | 48 h | 86.1
CCCc1ccc(-c2cnc3c(n2)CCCC3)cc1 | – | 48 h | > 50
c1ccc2cc(-c3nnc(NC4CCCCC4)[nH]3)ccc2c1 | – | 48 h | 86.6
O=C(/C=C/c1ccccc1)c1ccccc1 | resazurin | 72 h | 3.15
COc1ccc(-c2cnc3c(n2)CCCC3)cc1C#N | – | 48 h | > 50
